Compounds with a hit are over-represented: about 3% of the library has one in this group of screens.
sEH inh: blocks human soluble epoxide hydrolase activity | P34913 | recombinant human sEH enzymatic activity assay | inhibition, % at 2 µM | hit rate 0.34% among 91,000 | AID 707; in the data active = inhibition above about 80%
Target sequence (P34913 whole entry, looked up): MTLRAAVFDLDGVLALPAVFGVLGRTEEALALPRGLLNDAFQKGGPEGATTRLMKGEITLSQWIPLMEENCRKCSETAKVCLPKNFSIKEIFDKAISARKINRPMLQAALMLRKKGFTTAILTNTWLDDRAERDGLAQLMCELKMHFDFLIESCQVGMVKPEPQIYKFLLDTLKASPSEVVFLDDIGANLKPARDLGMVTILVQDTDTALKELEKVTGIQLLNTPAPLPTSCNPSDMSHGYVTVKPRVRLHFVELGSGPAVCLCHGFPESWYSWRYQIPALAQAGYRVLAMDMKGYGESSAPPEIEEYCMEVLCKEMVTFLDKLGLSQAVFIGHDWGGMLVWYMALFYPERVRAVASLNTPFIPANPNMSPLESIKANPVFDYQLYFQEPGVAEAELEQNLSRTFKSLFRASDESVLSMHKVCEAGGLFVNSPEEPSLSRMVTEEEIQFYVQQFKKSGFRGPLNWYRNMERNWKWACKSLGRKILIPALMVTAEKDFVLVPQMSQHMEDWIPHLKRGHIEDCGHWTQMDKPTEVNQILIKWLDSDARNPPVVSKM
Yeast lifespan up: extends the lifespan of yeast; S. cerevisiae growth with nicotinamide, OD615; deaD strain in restrictive glucose medium; inhibition of the nicotinamide effect, % at 10 µM; hit rate 0.68% among 130,000;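 active = inhibition above a set limit, placed 3 SD over the median of all compounds, cut at about 26% in these data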
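Assay system: engineered S. cerevisiae DeaD replicative-lifespan strain, galactose-grown log-phase cells; medium: restrictive CSMM-D dextrose medium; also added: nicotinamide, 1.5 mM, co-present with compound; schedule: 48 h compound exposure at 30 °C, humidified; detection: absorbance at 615 nm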
Measles CPE: protection of cells from measles virus | Measles virus-infected cells, CPE protection, absorbance | protection (pct of control), % at 4 µM | hit rate 1.5% among 140,000 | AID 841; in the data active = protection mostly above about 24%, no sharp cut-off; inactive = mostly below about 26%
Yeast growth inh: yeast BB579 growth reduction in restrictive medium. S. cerevisiae BB579 growth, OD615, 48 h. AID 804. inhibition, % at 10 µM. hit rate 0.51% among 140,000;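 active = inhibition above a set limit, 3 SD over the mean compound inhibition, cut at about 44% in these data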
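Assay system: S. cerevisiae DeaD strain BB579 yeast. Medium: CSMM-D restrictive synthetic medium containing dextrose (glucose). Times: 4 h cell preincubation, 48 h compound exposure, 30 °C humidified. Signal: OD615 turbidity measurement. Benchmarks: positive control amphotericin B 10 µg/mL.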
SDO1 yeast rescue: compounds rescuing growth of sdo1-depleted yeast, bone marrow failure model; S. cerevisiae sdo1-depleted JHY4D growth rescue, OD600 30 h; stronger effect = higher value; pdr5 snq2 efflux-pump mutant strain; z-score at 10 µM; hit rate 0.21% among 140,000; AID 817;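 active = z-score above 3 at both the 24 hr and the 30 hr optical density reads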
sEH activator: activators of human soluble epoxide hydrolase; P34913; purified human sEH enzymatic activity, activator screen; activation, % at 2 µM; hit rate 0.04% among 91,000; AID 717; in the data active = activation above about 37%
Each line names hits and unclear results; the compound was inactive in the other large screens.

COC(=O)C1(c2ccccc2)NC(c2cccs2)C2C(=O)N(c3ccccc3)C(=O)C21 (stereo not drawn)	none (no result: Yeast lifespan up)
COc1ccccc1NC(=O)c1ccc(NC(=O)COC(=O)C2(C)CC2(Cl)Cl)cc1 (stereo not drawn)	none (no result: sEH inh, sEH activator)
O=C1CCN2C=Nc3cccc4ccc1c2c34	Yeast growth inh 57
O=c1[nH]c2ccccc2nc1C(Cl)c1ccccc1 (stereo not drawn)	Yeast lifespan up 37
O=C(Nc1ccc(Cl)c(Cl)c1)N1CCC(N2CCCCC2)CC1	Measles CPE 61
COc1ccc(CN2C(=O)[C@@H]3C(c4ccc(F)cc4)=NO[C@@H]3C2=O)cc1	sEH activator 38
O=C(Oc1ccccc1)c1cccc2cccnc12	Measles CPE 48
Cc1ccc(CN2C(=O)CCC2C(=O)NCc2cccnc2)cc1 (stereo not drawn)	none
O=C(Nc1ccc(N2CCOCC2)cc1)Nc1ccc(Cl)c(Cl)c1	sEH inh 82
COc1ccc(C)cc1S(=O)(=O)N(CC(=O)Nc1cccc([N+](=O)[O-])c1)c1ccc(C)c(C)c1	Measles CPE 50 (no result: sEH inh, sEH activator)
O=C(Nc1nc2ccccc2s1)C1=NN(c2ccccc2)C(=O)CC1	none (no result: sEH inh, sEH activator)
COC(=O)c1ccc(OC(=O)c2ccc(OC)c(OC)c2)c(OC)c1	sEH activator 38
Cc1ccc(-n2c(C)cc(C3=NNC(=NC4CC4)SC3)c2C)cc1C	Measles CPE 74 (no result: sEH inh, sEH activator)
CCOC(=O)c1[nH]c2ccccc2c1NC(=O)CN1CCCCC1	none
CCOc1cc(Br)c(Br)c(C=Nc2ccc(NC(C)=O)cc2)c1O	Yeast lifespan up 49 (no result: sEH inh, sEH activator)
O=C(NNC(=O)c1ccccc1-n1cccc1)c1ccc(Cl)cc1	none
C/C(=N\NC(=O)C1(C)CC1(Br)Br)c1ccc(NC(=O)c2ccc(C)o2)cc1 (stereo not drawn)	none (no result: sEH inh, sEH activator)
CCCCNc1c(C(=O)OCC)c(=O)[nH]c2ccccc12	none
CCOC(=O)Cn1c(S(=O)(=O)Cc2ccc(F)cc2)nc(-c2ccccc2)c1-c1ccccc1	Measles CPE 52
O=C(NCCC1=CCCCC1)C1CCCN(c2nc3ccccc3o2)C1 (stereo not drawn)	sEH inh 96
C=CCn1c(=O)[nH]c2cc(C(=O)N3CCN(c4ccc(C(C)=O)cc4)CC3)ccc2c1=O	Yeast lifespan up 55
O=C(c1ccc(F)cc1)N1CCCCC(S(=O)(=O)c2ccccc2)C1=O (stereo not drawn)	none (no result: sEH inh, sEH activator)
COC(=O)c1ccc(CSc2nc3ccc(S(=O)(=O)N4CCOCC4)cc3[nH]2)cc1	none (no result: sEH inh, sEH activator)
CC(=O)NC(=S)Nc1ccc(NC(=O)COc2ccc(Cl)cc2Cl)cc1	sEH inh 82
Nc1nc(C2CCCCC2)cs1	none
CCSc1nnc(NC(=O)C2(C)Cc3ccccc3C(=O)O2)s1 (stereo not drawn)	Yeast lifespan up 37
O=C(c1ccc(Cl)cc1)N1CCCCC(Sc2nnc(-c3ccc4c(c3)OCO4)o2)C1=O (stereo not drawn)	Measles CPE 39 (no result: sEH inh, sEH activator)
COC(=O)CC1COc2ccccc2N1C(=O)c1cccc(Cl)c1 (stereo not drawn)	Measles CPE 26
Cc1ccc(-n2nc(C)c(/C=N/NC(=O)c3cccnc3)c2Cl)cc1	none (no result: sEH inh, sEH activator)
COc1ccc(OC)c(Nc2nc(C3CC3)nc3c2nnn3Cc2ccccc2)c1	Measles CPE 66
COc1ccc(OCC(=O)N2CCN(C(=O)c3ccco3)CC2)cc1	sEH activator 41
Cc1ccc(C(=O)c2c[nH]c(C(=O)NCc3cccnc3)c2)cc1	Measles CPE 28
CCC(C)Nc1c2c(nc3c(-c4ccccc4)c(C)nn13)CCC2 (stereo not drawn)	none
CC1CCC(n2c(=S)[nH]c3ccccc3c2=O)CC1 (stereo not drawn)	none
O=C(O)c1ccccc1Nc1ccc([N+](=O)[O-])cc1	Measles CPE 83, Yeast growth inh 95 (no result: sEH inh, sEH activator)
CCC(C)N(C(=O)Cn1nnc2ccccc21)C(C(=O)Nc1ccc(F)cc1)c1cccc(OC)c1 (stereo not drawn)	none
O=C1CC(c2ccc(Cl)cc2)n2nc(N3C(=O)CCC3=O)nc2N1 (stereo not drawn)	none
CCCCC(=Nc1ccccc1OC)C1=C(O)CC(c2ccccc2)CC1=O (stereo not drawn)	Yeast lifespan up 67 (no result: sEH inh, sEH activator)
NC(=O)c1ccc(NC(=O)COC(=O)c2cccc(Oc3ccccc3)c2)cc1	none (no result: sEH inh, sEH activator)
CCOC(=O)c1ccc(N=c2sc(C(=O)OC)cc(=O)n2-c2ccc(C(=O)OCC)cc2)cc1	none (no result: sEH inh, sEH activator)
C=C(C)CNC(=S)NNC(=O)CCn1c2ccc(Cl)cc2c2cc(Cl)ccc21	none (no result: sEH inh, sEH activator)
CN(C)c1oc(-c2ccc(Cl)cc2)nc1S(=O)(=O)c1ccccc1	none (no result: sEH inh, sEH activator)
O=C(COC(=O)c1cc([N+](=O)[O-])ccc1NCCO)c1ccccc1	none (no result: sEH inh, sEH activator)
O=C(NCCSc1c[nH]c2ccccc12)C1CC1	none
COc1ccc(N2CCN(CC(O)COc3ccccc3[N+](=O)[O-])CC2)cc1 (stereo not drawn)	none (no result: sEH inh, sEH activator)
Cc1noc(C)c1COc1cccc(C(=O)NCc2ccccc2Cl)c1	sEH inh 86
Cc1nc2sc3c(c2c(=O)o1)CC(C)(C)OC3	Yeast lifespan up 32
N#CCCN(C(=O)COC(=O)c1ccc(CNS(=O)(=O)c2ccc(F)c(Cl)c2)cc1)c1ccc(F)cc1	none (no result: sEH inh, sEH activator)
O=C(NCCC1=CCCCC1)C(=O)NCC(c1ccco1)N1CCN(c2ccc(F)cc2)CC1 (stereo not drawn)	none (no result: sEH inh, sEH activator)
COc1cc(CNCc2ccccn2)ccc1OCC(=O)NC(C)(C)C	Measles CPE 31 (no result: sEH inh, sEH activator)
COc1ccc(C(=O)NC2CC(C)(C)Cc3occc32)cc1 (stereo not drawn)	none (no result: sEH inh, sEH activator)
COc1ccc(-n2c(CNC(=O)c3ccc(S(=O)(=O)N4CCCC4)cc3)n[nH]c2=S)cc1	none
Cc1ccc(C(=O)Nc2nc3ccccc3n3nnnc23)cc1	Measles CPE 21
CC(C)N=c1scc(-c2cccs2)n1/N=C/c1ccc(O)c(O)c1O	Yeast growth inh 96 (no result: sEH inh, sEH activator)
Cc1cccc(-n2c(CNC(=O)c3ccc(S(=O)(=O)N4CCCC4)cc3)n[nH]c2=S)c1	Measles CPE 36
COC(=O)c1cc(=O)n(-c2ccccc2)c(=Nc2ccccc2)s1	Yeast lifespan up 33 (no result: sEH inh, sEH activator)
CC(=O)c1c(C)nc2ccccn12	none (no result: sEH inh, sEH activator)
O=C(CC(c1ccccc1)c1ccco1)Nc1nccs1 (stereo not drawn)	Measles CPE 25 (no result: sEH inh, sEH activator)
CC(C)NS(=O)(=O)c1ccc(NC(=S)NC(=O)c2ccc(-c3ccccc3)cc2)cc1	Measles CPE 44
O=C1OCC(CO)(CO)N=C1NNc1ccccc1Cl	Yeast growth inh 98
Cc1oc(-c2ccccc2F)nc1CN1CCC(C(=O)NC2CCCCCCC2)CC1	sEH inh 91
COCCCNC(=O)c1ccc(C(=O)NCCCOC)cc1	none
O=C1Nc2ccccc2C12OCC1(CO2)COC2(OC1)C(=O)Nc1ccccc12 (stereo not drawn)	Yeast lifespan up 67
CCCC(=O)Nc1c(C(=O)OCC)[nH]c2ccccc12	Measles CPE 39
Clc1ccc(CON/C=N/c2ncnc3sccc23)c(Cl)c1	none

Source: PubChem BioAssay (several laboratories)
